# Results taken from ChEMBL document CHEMBL1142473, “Antitumor studies. Part 5: Synthesis, antitumor activity, and molecular docking study of 5-(monosubstituted amino)-2-deoxo-2-phenyl-5-deazaflavins” (Bioorg Med Chem, 2008).
# What was measured:
# CCRF-HSB-2 = assay: Growth inhibition of human CCRF-HSB-2 cells by MTT method; assay type: functional, cell-based
# Summary of the method: (§1)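 IC50 taken from the dose-response curve; AraC run alongside as positive control.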
# KB = assay: Growth inhibition of human KB cells by MTT method; assay type: functional, cell-based; summary of the method: as §1
SMILES,IC50 (CCRF-HSB-2) [µg/mL],IC50 (KB) [µg/mL]
Cc1ccc(Nc2c3c(=O)nc(-c4ccccc4)nc-3n(C)c3ccccc23)cc1C,0.75,1.6
CCCCNc1c2c(=O)nc(-c3ccccc3)nc-2n(CC)c2ccccc12,8.3,7.6
CCCCNc1c2c(=O)nc(-c3ccccc3)nc-2n(C)c2ccccc12,4.7,6.6
CCn1c2nc(-c3ccccc3)nc(=O)c-2c(NCCc2ccccc2)c2ccccc21,63.3,53.4
CCCCCCCCNc1c2c(=O)nc(-c3ccccc3)nc-2n(C)c2ccccc12,> 100,32.9
Cc1ccc(Nc2c3c(=O)nc(-c4ccccc4)nc-3n(C)c3ccccc23)cc1,1.1,1.8
Nc1ccn([C@@H]2O[C@H](CO)[C@@H](O)[C@@H]2O)c(=O)n1 [CYTARABINE],0.017,0.42
CCCCNc1c2c(=O)nc(-c3ccccc3)nc-2n(C)c2ccc(C)cc12,2.1,2.7
CCCCCCCCNc1c2c(=O)nc(-c3ccccc3)nc-2n(CC)c2ccccc12,20.4,12
COC(=O)c1ccccc1Nc1c2c(=O)nc(-c3ccccc3)nc-2n(C)c2ccccc12,> 100,> 100
CCCCCCCCNc1c2c(=O)nc(-c3ccccc3)nc-2n(CC)c2ccc(C)cc12,5.7,2
Cn1c2nc(-c3ccccc3)nc(=O)c-2c(NCCc2ccccc2)c2ccccc21,17.7,22
CCCNc1c2c(=O)nc(-c3ccccc3)nc-2n(C)c2ccccc12,> 100,18
CCCCCCCCNc1c2c(=O)nc(-c3ccccc3)nc-2n(C)c2ccc(C)cc12,8.6,4.7
CCn1c2nc(-c3ccccc3)nc(=O)c-2c(NCc2ccccc2)c2cc(C)ccc21,6.9,17.2
Cn1c2nc(-c3ccccc3)nc(=O)c-2c(NCc2ccccc2)c2ccccc21,> 100,66.9
CCCCNc1c2c(=O)nc(-c3ccccc3)nc-2n(CC)c2ccc(C)cc12,8.9,8.6
CCn1c2nc(-c3ccccc3)nc(=O)c-2c(NCc2ccccc2)c2ccccc21,6.1,4.7
